In BindingDB's records for doi:10.1016/j.bmc.2014.09.025 (Johns Hopkins University, 2014):

Biological target: T1, Mas-related G-protein coupled receptor member X1 (Mus musculus, UniProt Q8CIP3)
T1 sequence (Q8CIP3 whole entry): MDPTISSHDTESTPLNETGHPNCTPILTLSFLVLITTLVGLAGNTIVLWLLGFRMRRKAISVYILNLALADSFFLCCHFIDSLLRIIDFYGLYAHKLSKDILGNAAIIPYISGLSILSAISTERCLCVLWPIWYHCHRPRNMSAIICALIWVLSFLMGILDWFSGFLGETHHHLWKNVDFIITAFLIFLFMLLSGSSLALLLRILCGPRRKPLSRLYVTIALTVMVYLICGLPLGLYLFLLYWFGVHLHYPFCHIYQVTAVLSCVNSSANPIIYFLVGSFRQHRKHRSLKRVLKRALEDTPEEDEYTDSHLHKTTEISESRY
Assay: Agonist activity at mouse MrgC11 transfected in HEK293 cells by FLIPR assay
Method in brief: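 Rodent Mrg receptors were transiently transfected into HEK293 or KNRK cells, which were plated at 25,000 cells/well and imaged 2 days later. Cells were loaded with 2 μM Fluo 4AM and 1% Trypan Red in HBSS for 50 min at 37°C, then held 10 min at room temperature.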

N=C(N)Nc1cccc(C(N)C(=O)N[C@@H](Cc2ccccc2)C(N)=O)c1 (stereo partly specified)
EC50: 31.6 µM
